# Measured values published in ChEMBL document CHEMBL2202955, “Identification of Potent, Selective, Cell-Active Inhibitors of the Histone Lysine Methyltransferase EZH2” (ACS Med Chem Lett, 2012).
# Experiments:
# [1] = target: EZH2/SUZ12/EED/RBBP7/RBBP4; assay: Inhibition of PRC2 complex of FLAG-EZH2, EED, SUZ12, AEBP2 and RbAp48 using histone H3 peptide (21 to 44) as substrate and [3H]SAM after 1 hr; type: protein-complex assay
# [2] = target: EZH1/SUZ12/EED/AEBP2/RBBP4 complex; assay: Inhibition of PRC2 complex of EZH1, EED, SUZ12, AEBP2 and RbAp48 using histone H3 peptide (21 to 44) as substrate and [3H]SAM after 1 hr by SPA; type: protein-complex assay
# How it was run: (§1)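 Panel of methyltransferases tested for selectivity. […] Values are the mean of at least two independent replicates.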
# [3] = target: T1, Histone-lysine N-methyltransferase SETD7 (Homo sapiens, UniProt Q8WTS6); assay: Inhibition of SET7 using histone H3 as substrate preincubated for 10 mins followed by addition of [3H]SAM and incubated for 60 mins; how it was run: as §1
# T1 sequence (Q8WTS6 whole entry): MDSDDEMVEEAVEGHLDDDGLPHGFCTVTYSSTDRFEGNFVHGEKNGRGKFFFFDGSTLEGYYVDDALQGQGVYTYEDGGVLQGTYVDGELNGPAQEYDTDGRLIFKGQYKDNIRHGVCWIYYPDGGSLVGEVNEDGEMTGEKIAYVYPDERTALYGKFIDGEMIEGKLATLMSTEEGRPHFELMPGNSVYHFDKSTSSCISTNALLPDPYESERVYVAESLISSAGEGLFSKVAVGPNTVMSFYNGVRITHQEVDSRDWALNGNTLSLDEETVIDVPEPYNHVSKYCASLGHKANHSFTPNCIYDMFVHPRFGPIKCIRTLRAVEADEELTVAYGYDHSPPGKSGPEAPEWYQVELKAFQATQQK
# [4] = target: Protein arginine N-methyltransferase 1 (Homo sapiens, UniProt Q99873); assay: Inhibition of PRMT1 using histone H4 as substrate preincubated for 10 mins followed by addition of [3H]SAM and incubated for 60 mins; how it was run: as §1
# Protein arginine N-methyltransferase 1, sequence (Q99873 whole entry): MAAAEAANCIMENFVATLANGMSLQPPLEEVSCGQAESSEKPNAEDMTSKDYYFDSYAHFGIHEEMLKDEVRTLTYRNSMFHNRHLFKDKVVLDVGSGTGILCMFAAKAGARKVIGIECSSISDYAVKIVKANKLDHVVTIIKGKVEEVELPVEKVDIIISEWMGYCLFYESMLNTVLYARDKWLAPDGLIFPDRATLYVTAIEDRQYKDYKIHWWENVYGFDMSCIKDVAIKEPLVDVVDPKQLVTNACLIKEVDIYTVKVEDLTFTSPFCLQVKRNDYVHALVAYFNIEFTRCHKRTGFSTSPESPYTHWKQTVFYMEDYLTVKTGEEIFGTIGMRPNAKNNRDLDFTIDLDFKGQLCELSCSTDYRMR
# [5] = target: DNA (cytosine-5)-methyltransferase 3A (Homo sapiens, UniProt Q9Y6K1); assay: Inhibition of DNMT3a using lambda DNA as substrate preincubated for 10 mins followed by addition of [3H]SAM and incubated for 60 mins; how it was run: as §1
# DNA (cytosine-5)-methyltransferase 3A, sequence (Q9Y6K1 whole entry, looked up): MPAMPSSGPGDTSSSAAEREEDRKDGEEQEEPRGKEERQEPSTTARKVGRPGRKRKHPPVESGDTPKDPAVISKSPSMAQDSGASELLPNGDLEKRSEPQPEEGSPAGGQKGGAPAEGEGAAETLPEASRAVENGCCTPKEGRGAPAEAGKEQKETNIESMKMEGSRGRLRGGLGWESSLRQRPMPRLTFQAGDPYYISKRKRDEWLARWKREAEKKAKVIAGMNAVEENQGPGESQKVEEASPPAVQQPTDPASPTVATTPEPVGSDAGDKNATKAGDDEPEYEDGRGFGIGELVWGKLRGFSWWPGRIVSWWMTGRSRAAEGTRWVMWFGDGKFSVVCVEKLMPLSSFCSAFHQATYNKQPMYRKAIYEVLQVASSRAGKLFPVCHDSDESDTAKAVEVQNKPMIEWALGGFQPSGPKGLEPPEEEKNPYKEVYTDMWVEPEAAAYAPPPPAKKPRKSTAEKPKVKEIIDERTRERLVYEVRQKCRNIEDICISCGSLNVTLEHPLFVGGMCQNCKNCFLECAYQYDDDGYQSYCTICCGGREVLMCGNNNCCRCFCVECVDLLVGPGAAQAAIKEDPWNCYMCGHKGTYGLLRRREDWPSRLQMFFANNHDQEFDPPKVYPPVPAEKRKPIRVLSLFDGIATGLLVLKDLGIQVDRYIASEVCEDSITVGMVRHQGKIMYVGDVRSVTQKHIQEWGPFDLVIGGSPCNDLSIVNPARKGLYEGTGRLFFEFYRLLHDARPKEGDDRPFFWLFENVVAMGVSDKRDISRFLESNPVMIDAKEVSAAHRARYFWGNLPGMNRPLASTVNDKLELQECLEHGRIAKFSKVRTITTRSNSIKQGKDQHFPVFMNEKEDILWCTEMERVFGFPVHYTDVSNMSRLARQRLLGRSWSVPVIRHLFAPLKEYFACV
# [6] = target: Histone-lysine N-methyltransferase EZH2 (Homo sapiens, UniProt Q15910); assay: Inhibition of EZH2-mediated nuclear H3K27 methylation in human HCC1806 cells after 72 hrs by immunofluorescence analysis; type: cell-based
# How it was run: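 HCC1806 breast cancer cells were exposed to compound for 72 h. Nuclear H3K27me3 was quantified by an immunofluorescence imaging assay and normalized to total H3. Values are the mean of at least three independent replicates.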
# [7] = target: DNA (cytosine-5)-methyltransferase 1 (Homo sapiens, UniProt P26358); assay: Inhibition of DNMT1 using polydi-dc as substrate preincubated for 10 mins followed by addition of [3H]SAM and incubated for 60 mins; how it was run: as §1
# DNA (cytosine-5)-methyltransferase 1, sequence (P26358 whole entry): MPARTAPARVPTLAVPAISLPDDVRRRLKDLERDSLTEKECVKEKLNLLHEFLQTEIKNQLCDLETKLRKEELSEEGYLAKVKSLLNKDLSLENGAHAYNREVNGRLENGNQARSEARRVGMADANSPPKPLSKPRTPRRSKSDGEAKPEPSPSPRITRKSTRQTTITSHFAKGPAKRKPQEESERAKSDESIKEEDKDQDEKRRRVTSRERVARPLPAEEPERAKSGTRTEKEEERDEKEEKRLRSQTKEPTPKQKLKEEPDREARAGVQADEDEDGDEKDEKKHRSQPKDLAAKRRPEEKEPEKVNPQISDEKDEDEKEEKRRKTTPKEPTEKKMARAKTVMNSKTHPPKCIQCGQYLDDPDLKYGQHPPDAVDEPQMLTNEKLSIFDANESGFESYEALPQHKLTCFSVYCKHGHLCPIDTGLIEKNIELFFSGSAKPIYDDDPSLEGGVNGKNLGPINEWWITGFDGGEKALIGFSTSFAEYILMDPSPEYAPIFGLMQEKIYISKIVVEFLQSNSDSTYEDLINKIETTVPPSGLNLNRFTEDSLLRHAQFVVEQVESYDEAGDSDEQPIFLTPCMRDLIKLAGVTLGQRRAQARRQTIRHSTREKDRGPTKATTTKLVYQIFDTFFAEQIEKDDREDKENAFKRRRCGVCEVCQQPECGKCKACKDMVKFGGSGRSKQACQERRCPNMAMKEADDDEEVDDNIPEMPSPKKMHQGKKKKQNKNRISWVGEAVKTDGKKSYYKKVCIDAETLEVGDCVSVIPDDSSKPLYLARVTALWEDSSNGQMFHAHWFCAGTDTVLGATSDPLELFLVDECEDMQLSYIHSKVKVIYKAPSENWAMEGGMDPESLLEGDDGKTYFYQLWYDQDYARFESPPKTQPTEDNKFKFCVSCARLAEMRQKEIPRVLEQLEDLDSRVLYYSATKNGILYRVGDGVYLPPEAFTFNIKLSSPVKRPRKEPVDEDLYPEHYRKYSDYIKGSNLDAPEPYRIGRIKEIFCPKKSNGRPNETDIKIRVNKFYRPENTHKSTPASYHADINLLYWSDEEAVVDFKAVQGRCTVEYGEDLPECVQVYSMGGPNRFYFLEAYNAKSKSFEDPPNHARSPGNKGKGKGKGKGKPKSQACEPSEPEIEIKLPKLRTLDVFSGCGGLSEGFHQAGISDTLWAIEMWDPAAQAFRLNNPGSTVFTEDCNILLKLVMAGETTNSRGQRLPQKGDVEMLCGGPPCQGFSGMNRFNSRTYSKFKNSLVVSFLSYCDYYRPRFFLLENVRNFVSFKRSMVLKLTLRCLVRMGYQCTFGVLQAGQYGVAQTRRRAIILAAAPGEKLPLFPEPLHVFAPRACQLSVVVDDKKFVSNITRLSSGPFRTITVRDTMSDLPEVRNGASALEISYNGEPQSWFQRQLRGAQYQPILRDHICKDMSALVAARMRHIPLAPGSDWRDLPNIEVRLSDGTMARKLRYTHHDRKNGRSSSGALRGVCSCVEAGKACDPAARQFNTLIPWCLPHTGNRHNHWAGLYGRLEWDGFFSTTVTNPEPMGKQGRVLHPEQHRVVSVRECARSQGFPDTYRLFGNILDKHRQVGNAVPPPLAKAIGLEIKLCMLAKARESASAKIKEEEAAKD
# [8] = target: T2, Histone-lysine N-methyltransferase EHMT2 (Homo sapiens, UniProt Q96KQ7); assay: Inhibition of G9a using histone H3 as substrate preincubated for 10 mins followed by addition of [3H]SAM and incubated for 60 mins; how it was run: as §1
# T2 sequence (Q96KQ7 whole entry): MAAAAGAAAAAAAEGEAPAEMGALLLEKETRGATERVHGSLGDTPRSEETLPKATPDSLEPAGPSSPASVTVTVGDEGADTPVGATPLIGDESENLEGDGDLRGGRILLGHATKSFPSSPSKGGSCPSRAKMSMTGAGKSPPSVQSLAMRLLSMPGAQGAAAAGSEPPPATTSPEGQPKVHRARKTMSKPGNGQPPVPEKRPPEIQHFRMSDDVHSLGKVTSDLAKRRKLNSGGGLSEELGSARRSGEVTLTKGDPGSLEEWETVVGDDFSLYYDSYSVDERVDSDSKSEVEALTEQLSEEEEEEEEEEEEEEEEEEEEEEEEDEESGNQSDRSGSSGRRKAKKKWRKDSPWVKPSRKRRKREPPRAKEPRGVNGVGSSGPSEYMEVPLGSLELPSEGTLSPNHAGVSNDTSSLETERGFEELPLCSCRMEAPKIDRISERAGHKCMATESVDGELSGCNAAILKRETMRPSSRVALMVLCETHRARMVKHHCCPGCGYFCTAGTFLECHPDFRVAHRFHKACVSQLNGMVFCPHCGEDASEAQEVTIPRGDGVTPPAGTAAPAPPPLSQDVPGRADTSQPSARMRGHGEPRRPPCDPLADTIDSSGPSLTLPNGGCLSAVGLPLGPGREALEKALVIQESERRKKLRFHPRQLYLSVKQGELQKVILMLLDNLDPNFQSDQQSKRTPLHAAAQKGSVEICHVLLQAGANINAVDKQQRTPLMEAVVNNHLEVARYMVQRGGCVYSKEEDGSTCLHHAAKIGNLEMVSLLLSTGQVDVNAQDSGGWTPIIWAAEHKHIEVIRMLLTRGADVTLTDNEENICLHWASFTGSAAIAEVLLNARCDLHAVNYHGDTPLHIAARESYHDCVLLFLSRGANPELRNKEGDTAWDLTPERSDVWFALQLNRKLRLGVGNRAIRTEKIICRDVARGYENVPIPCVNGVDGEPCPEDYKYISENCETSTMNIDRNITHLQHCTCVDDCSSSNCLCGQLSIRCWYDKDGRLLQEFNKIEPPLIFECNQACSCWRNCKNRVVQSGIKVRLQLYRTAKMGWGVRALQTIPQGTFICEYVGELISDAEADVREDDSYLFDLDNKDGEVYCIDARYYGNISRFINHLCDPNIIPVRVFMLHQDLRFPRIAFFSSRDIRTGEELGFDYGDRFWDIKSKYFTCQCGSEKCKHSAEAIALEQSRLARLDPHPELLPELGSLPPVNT
# [9] = target: Protein arginine N-methyltransferase 5 (Homo sapiens, UniProt O14744); assay: Inhibition of PRMT5 using histone H3 as substrate preincubated for 10 mins followed by addition of [3H]SAM and incubated for 60 mins; how it was run: as §1
# Protein arginine N-methyltransferase 5, sequence (O14744 whole entry): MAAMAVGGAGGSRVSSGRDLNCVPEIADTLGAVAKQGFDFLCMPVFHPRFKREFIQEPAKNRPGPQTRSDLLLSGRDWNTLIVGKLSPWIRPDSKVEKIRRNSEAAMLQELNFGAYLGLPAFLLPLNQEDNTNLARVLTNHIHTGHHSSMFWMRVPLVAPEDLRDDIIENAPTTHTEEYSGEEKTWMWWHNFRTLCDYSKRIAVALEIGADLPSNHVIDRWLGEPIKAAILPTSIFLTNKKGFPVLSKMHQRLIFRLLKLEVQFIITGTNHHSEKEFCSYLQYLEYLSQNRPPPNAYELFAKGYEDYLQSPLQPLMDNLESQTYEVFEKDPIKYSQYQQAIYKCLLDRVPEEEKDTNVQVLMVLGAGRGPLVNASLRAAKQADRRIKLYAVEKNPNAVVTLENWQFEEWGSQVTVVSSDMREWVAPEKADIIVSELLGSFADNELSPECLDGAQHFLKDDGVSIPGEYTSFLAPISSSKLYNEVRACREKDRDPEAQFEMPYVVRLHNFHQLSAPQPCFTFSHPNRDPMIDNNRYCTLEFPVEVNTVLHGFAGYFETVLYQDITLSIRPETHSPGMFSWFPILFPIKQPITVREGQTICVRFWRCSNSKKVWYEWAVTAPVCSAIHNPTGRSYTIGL
IC50 [1] [µM],IC50 [2] [µM],IC50 [3] [µM],IC50 [4] [µM],IC50 [5] [µM],IC50 [6] [µM],IC50 [7] [µM],IC50 [8] [µM],IC50 [9] [µM],inhibition [6],Structure (SMILES)
0.004,0.24,63,> 100,> 100,0.174,> 100,> 100,> 100,,CCCc1cc(C)[nH]c(=O)c1CNC(=O)c1cc(-c2ccnc(N3CCN(C)CC3)c2)cc2c1cnn2C(C)C
0.02,2.5,214,> 100,> 100,0.324,> 100,> 100,> 100,Dose-dependent effect,Cc1cc(C)c(CNC(=O)c2cc(-c3ccc(N4CCN(C)CC4)nc3)cc3c2cnn3C(C)C)c(=O)[nH]1
0.004,0.1,49,> 100,> 100,0.079,121,> 100,> 100,,CCCc1cc(C)[nH]c(=O)c1CNC(=O)c1cc(-c2ccc(N3CCN(C)CC3)nc2)cc2c1cnn2C(C)C
